Assay results: BindingDB's records for doi:10.1016/j.ejmech.2019.111920 (Jagiellonian University Medical College, 2020)

target: T1, Sodium- and chloride-dependent GABA transporter 2 (Mus musculus, UniProt P31649); test: Inhibition of mouse GAT2 expressed in HEK293 cell line assessed as inhibition of [3H]GABA uptake measured after 35 mins by liquid scintillation method
T1 sequence (P31649 whole entry): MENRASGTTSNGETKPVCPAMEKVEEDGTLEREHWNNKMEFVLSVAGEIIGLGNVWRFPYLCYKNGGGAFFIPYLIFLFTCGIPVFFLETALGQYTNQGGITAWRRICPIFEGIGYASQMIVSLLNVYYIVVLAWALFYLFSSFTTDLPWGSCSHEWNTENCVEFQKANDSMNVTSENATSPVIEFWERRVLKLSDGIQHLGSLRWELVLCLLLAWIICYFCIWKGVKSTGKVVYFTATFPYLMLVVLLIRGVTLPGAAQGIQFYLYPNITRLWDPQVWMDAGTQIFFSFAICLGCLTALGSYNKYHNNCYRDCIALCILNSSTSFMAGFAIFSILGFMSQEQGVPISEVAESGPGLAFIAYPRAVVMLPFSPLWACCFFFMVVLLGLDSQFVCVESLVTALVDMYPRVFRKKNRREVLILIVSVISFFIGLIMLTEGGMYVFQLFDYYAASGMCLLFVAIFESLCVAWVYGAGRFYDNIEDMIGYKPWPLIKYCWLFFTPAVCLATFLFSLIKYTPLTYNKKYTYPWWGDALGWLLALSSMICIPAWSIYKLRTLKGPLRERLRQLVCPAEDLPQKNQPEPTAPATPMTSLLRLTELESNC
Procedure, shortened: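 [3H]GABA uptake assay at each mGAT subtype, with screening at 100 µM inhibitor. […] Otherwise, the remaining uptake at 100 µM is reported as a percentage. Values without SEM come from a single triplicate experiment.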

First: O=C(O)C1=CCCN(CCON=C(c2ccccc2)c2ccccc2)C1
Second: O=C(O)C1=CCCN(CCO/N=C/c2ccccc2-c2ccc(Cl)cc2Cl)C1
The IC50 of the first is 13-fold higher: 631 µM for the first, 49 µM for the second. The second is the more potent here.

Going from NCC(O)C(=O)O (stereo unspecified) to Cc1ccsc1C(=CCCN(C)C(CCN)C(=O)NCc1ccccc1)c1sccc1C (stereo unspecified), the IC50 falls from 229 µM to 5.5 µM (42-fold).

Compared with Cc1ccsc1C(=CCCN(C)C(CCO)C(=O)NCc1ccccc1)c1sccc1C (stereo unspecified), Cc1ccsc1C(=CCCN(C)C(CO)C(=O)NCc1ccccc1)c1sccc1C (stereo unspecified) is 1.5-fold higher in IC50: 20.4 µM for the first, 30.9 µM for the second. The first is the more potent here.

Compared with Cc1ccsc1C(=CCCN(C)C(CCO)C(=O)NCc1ccccc1Cl)c1sccc1C (stereo unspecified), CC(=O)NCCC(C(=O)NCc1ccccc1Cl)N(C)CCC=C(c1sccc1C)c1sccc1C (stereo unspecified) is 2.3-fold lower in IC50: 10.5 µM for the first, 4.47 µM for the second. The second is the more potent here.

Going from Cc1ccsc1C(=CCCN(C)C(CCO)C(=O)NCc1ccc(F)cc1)c1sccc1C (stereo unspecified) to Cc1ccsc1C(=CCCN(C)C(CO)C(=O)NCc1ccc(F)cc1)c1sccc1C (stereo unspecified), the IC50 rises from 5.62 µM to 22.4 µM (4-fold).

First: Cc1ccc(CNC(=O)C(CCO)N(C)CCC=C(c2sccc2C)c2sccc2C)cc1 (stereo unspecified)
Second: Cc1ccc(CNC(=O)C(CO)N(C)CCC=C(c2sccc2C)c2sccc2C)cc1 (stereo unspecified)
The IC50 of the first is 2.5-fold lower: 9.77 µM for the first, 24 µM for the second.

First: Cc1ccsc1C(=CCCN(C)C(CCO)C(=O)NCc1ccc(F)cc1F)c1sccc1C (stereo unspecified)
Second: Cc1ccsc1C(=CCCN(C)C(CO)C(=O)NCc1ccc(Cl)cc1)c1sccc1C (stereo unspecified)
The IC50 of the first is 1.6-fold lower: 10 µM for the first, 15.8 µM for the second. The first is the more potent here.

Cc1ccsc1C(=CCCN(C)C(CC(C)O)C(=O)NCc1ccccc1)c1sccc1C (stereo unspecified) and Cc1ccsc1C(=CCCN(C)C(CC(C)O)C(=O)NCc1ccccc1Cl)c1sccc1C (stereo unspecified) are within 1.5-fold of each other in IC50: 8.91 µM for the first, 10.4 µM for the second.

First: Cc1ccsc1C(=CCCN(C)C(CC(C)O)C(=O)NCc1ccc(Cl)cc1)c1sccc1C (stereo unspecified)
Second: Cc1ccsc1C(=CCCN(C)C(CC(C)O)C(=O)NCc1ccc(F)cc1)c1sccc1C (stereo unspecified)
The IC50 of the first is 2.5-fold lower: 10.5 µM for the first, 26.3 µM for the second.

Compared with Cc1ccc(CNC(=O)C(CC(C)O)N(C)CCC=C(c2sccc2C)c2sccc2C)cc1 (stereo unspecified), Cc1ccc(CNC(=O)C(CCN)N(C)CCC=C(c2sccc2C)c2sccc2C)cc1 (stereo unspecified) is 2.2-fold lower in IC50: 17 µM for the first, 7.76 µM for the second. The second is the more potent here.

Cc1ccsc1C(=CCCN(C)C1CCc2onc(O)c2C1)c1sccc1C (stereo unspecified) showed an IC50 of 25.7 µM.
